The text below walks through data of ChEMBL document CHEMBL1143582, “Discovery of the alpha7 nicotinic acetylcholine receptor agonists. (R)-3'-(5-Chlorothiophen-2-yl)spiro-1-azabicyclo[2.2.2]octane-3,5'-[1',3']oxazolidin-2'-one as a novel, potent, selective, and orally bioavailable ligand” (J Med Chem, 2005).

Each structure is given as a SMILES string. Bounds are passed on as bounds.

The target in series [1] is T1, Neuronal acetylcholine receptor subunit alpha-7 (Rattus norvegicus, UniProt Q05941). The experiment in a line: (§1) Inhibition of [125I]alpha-bungarotoxin binding to rat nicotinic acetylcholine receptor alpha7.
The target in series [2] is T1, Neuronal acetylcholine receptor subunit alpha-7. Described as §1. The essentials:
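Membranes from Wistar rat hippocampus made by sucrose homogenisation and differential centrifugation, then resuspended in 118 mM NaCl, 4.8 mM KCl, 2.5 mM CaCl2, 1.2 mM MgCl2, 20 mM Na-HEPES pH 7.5. Incubated with [125I]-α-bungarotoxin plus compounds, 37 °C, 3 h. Bound label collected by filtration. Nonspecific binding defined with 100 µM (−)-nicotine.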
This is another data set of the same source.

Series [3] can be described thus: Area under plasma concentration time curve 24 hours after peroral dosing of 10.0 mg/kg (AUC) in rats (N=4). It is filed as ADME, organism-based. Also noted: dose 10 mg/kg, route oral. The conditions noted are these: rat, po. The essentials: (§2)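 Rats (N=4) given a single oral dose; plasma sampled over 24 h. AUC0-24h estimated from the plasma concentration-time curve and Cmax taken as the peak plasma level. Reported as mean ± SD.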

The nature of series [4]: Inhibition of [125I]alpha-bungarotoxin binding to nicotinic acetylcholine receptor […]-delta-gamma from BC3H1 cells. It is filed as cell-based, Mus musculus. The conditions noted are these: bc3h-1. The essentials: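 BC3H1 muscle cells grown in DMEM with 4 mM L-glutamine and 20% FBS. Membranes from confluent cells washed in HEPES-buffered saline, pH 7.5. Incubated with [125I]-α-bungarotoxin plus compounds, 37 °C, 3 h, then filtered. Nonspecific binding defined with […].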

Series [5] can be described thus: Brain permeability is determined by ratio of concentration of compound in brain to that of in plasma (CB/CP) 1 hr after subcutaneous dosing of 1.0 mg/kg (N=3). The class given is ADME, organism-based. Also noted: dose 1 mg/kg, route subcutaneous. The conditions noted are these: rat, sc, read-out: Permeability. The essentials:
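Rats (N=3) given a single 1 mg/kg sc dose. Brain and plasma concentrations measured 1 h later, and the brain/plasma ratio (CB/CP) calculated. Reported as mean ± SD.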

Series [6] can be described thus: Maximum plasma concentration after peroral dosing of 10.0 mg/kg in rats (N=4). The class given is ADME, organism-based. Also noted: dose 10 mg/kg, route oral. To be noted: rat, po. The essentials: as §2
A short description of series [7]: Oral bioavailability of compound after peroral dosing of 10.0 mg/kg in rats (N=4). The class given is ADME, organism-based. The conditions noted are these: rat, in vivo, read-out: BA.
Series [8] has as its target Neuronal acetylcholine receptor; alpha4/beta2 (Rattus norvegicus, UniProt P09483+P12390). Nature of the series: Inhibition of [3H]cytisine binding to nicotinic acetylcholine receptor alpha4-beta2 from rat cerebral cortex. It is filed as tissue-based. In a few lines: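 Wistar rat cerebral cortex membranes in 120 mM NaCl, 2.5 mM KCl, 1 mM CaCl2, 1 mM MgCl2, 50 mM Tris-HCl pH 7.4. Incubated with [3H]cytisine plus compounds, 4 °C, 75 min. Filtered and counted by liquid scintillation. Nonspecific binding defined with 100 µM (−)-nicotine.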

The nature of series [9]: Brain permeability is determined by ratio of concentration of compound in brain to that of in plasma (CB/CP) 2 hrs after oral dosing of 10.0 mg/kg (N=3). The class given is ADME, organism-based. The arrangement: dose 10 mg/kg, route oral. To be noted: rat, read-out: Permeability. In a few lines: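 Rats (N=3) given a single 10 mg/kg oral dose. Brain and plasma concentrations measured 2 h after dosing, and the brain/plasma ratio (CB/CP) calculated. Reported as mean ± SD.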

Series [10] in a line: Half-life of plasma concentration after intravenous dosing of 1 mg/kg in rats (N=4). The conditions noted are these: rat.
The nature of series [11]: Oral bioavailability of compound after peroral dosing of 1.0 mg/kg in rats (N=4). It is filed as ADME, organism-based. The conditions noted are these: rat, in vivo, read-out: BA.
The nature of series [12]: Maximum plasma concentration after peroral dosing of 1.0 mg/kg in rats (N=4). The conditions noted are these: rat, po. Also noted: dose 1 mg/kg, route oral. It is filed as ADME, organism-based. In a few lines: as §2
Series [13] can be described thus: Area under plasma concentration time curve 24 hours after peroral dosing of 1.0 mg/kg (AUC) in rats (N=4). It is filed as ADME, organism-based. The arrangement: dose 1 mg/kg, route oral. To be noted: rat, po. In a few lines: as §2

T1 sequence (Q05941 whole entry): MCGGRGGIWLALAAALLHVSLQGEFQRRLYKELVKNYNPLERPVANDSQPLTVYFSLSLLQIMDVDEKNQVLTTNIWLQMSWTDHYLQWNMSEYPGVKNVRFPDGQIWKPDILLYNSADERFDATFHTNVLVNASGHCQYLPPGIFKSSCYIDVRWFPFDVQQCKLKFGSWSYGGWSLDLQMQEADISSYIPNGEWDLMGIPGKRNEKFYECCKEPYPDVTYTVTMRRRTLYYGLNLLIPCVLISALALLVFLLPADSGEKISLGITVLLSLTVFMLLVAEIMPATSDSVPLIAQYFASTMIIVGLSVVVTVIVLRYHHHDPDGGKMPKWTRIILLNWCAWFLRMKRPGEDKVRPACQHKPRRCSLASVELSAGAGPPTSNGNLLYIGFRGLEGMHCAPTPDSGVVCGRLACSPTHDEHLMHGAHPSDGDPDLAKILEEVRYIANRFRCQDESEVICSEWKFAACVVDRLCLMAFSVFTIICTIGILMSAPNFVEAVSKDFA
Neuronal acetylcholine receptor; alpha4/beta2, sequence (P09483 whole entry): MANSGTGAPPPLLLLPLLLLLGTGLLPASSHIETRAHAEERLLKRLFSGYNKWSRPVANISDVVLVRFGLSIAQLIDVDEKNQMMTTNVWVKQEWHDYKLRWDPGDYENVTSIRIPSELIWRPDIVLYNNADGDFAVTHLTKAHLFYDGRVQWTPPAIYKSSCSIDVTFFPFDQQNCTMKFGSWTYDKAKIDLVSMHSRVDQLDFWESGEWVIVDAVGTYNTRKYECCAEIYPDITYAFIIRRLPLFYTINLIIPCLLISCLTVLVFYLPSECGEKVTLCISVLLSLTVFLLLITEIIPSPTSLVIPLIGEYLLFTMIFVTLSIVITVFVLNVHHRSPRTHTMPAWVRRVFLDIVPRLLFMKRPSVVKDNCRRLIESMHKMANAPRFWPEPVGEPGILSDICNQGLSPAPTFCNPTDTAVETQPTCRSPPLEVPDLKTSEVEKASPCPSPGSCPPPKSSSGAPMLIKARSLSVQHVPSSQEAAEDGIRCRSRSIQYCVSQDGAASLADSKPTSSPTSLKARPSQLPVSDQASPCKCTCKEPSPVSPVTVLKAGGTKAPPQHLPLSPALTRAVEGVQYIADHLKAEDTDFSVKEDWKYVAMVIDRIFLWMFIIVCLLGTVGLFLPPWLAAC
Neuronal acetylcholine receptor; alpha4/beta2, sequence (P12390 whole entry): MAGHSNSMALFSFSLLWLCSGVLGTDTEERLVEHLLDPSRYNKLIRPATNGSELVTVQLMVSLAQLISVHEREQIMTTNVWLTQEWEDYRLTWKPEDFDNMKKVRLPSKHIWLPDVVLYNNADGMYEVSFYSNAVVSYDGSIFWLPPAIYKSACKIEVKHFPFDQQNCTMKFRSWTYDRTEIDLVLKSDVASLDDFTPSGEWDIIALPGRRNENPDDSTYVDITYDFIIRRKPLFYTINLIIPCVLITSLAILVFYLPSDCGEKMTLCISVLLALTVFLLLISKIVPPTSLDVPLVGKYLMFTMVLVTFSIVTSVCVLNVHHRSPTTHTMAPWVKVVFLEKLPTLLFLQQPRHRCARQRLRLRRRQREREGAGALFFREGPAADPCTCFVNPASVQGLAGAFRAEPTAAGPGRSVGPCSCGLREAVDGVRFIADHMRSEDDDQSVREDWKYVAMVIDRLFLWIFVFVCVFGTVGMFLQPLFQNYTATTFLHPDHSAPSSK

The term Ki denotes a measure of affinity in units of concentration, obtained from inhibition or displacement. A higher Ki goes with weaker binding. Regarding `Cc1ccc(N2C[C@@]3(CN4CCC3CC4)OC2=O)s1`, the inhibitory constant (Ki) in [1] is 12 nM.
A word on the IC50: it is the point on the concentration scale where inhibition reaches its midpoint. A higher IC50 goes with a need for much substance. In series [2], `Cc1cc(N2C[C@@]3(CN4CCC3CC4)OC2=O)sc1C` returned an IC50 of more than 1000 nM.
In [1], `c1ccc2sc(CO[C@@H]3CN4CCC3CC4)cc2c1` yielded a Ki of 13 nM.
Same read-out and setting: the same measure for `O=C1O[C@]2(CN3CCC2CC3)CN1c1cc2ccccc2o1`: 370 nM.
`Cc1csc(N2C[C@@]3(CN4CCC3CC4)OC2=O)c1` showed an IC50 in series [2] of more than 1000 nM.
The same measure, in the same setting: the figure for `Cc1ccsc1N1C[C@@]2(CN3CCC2CC3)OC1=O` is more than 1000 nM.
In turn, `O=C1O[C@]2(CN3CCC2CC3)CN1c1ccc2ccccc2c1` had an inhibitory constant (Ki) in [1] of 31 nM.
In turn, `CC(O)c1ccc(N2C[C@@]3(CN4CCC3CC4)OC2=O)s1` (stereo partly specified) returned a Ki in series [1] of 145 nM.
Same read-out and setting: the figure for `N#Cc1ccc(N2C[C@@]3(CN4CCC3CC4)OC2=O)s1` is 85 nM.
In the case of `O=C1O[C@]2(CN3CCC2CC3)CN1c1ccccn1`, the half-maximal inhibitory concentration (IC50) in series [2] was more than 1000 nM.
On the same count and under the same terms, the same measure for `O=C1O[C@]2(CN3CCC2CC3)CN1c1ccsc1`: more than 1000 nM.
A word on the AUC: it is concentration integrated over time. A lower AUC goes with low exposure. The Cmax is the maximum level reached in the sampled fluid or tissue. In series [3], `O=C1NC[C@@]2(CN3CCC2CC3)O1` showed an area under the curve (AUC) at 24 h of 5390 ng·h/mL. The same compound came in with a half-maximal inhibitory concentration (IC50) in series [4] of more than 10000 nM. The Kp at 1 h in series [5] stood at 0.76. Besides, the Cmax in [6] was determined as 1580 ng/mL. For the same compound, the bioavailability in series [7] is 103%.
Regarding `O=C1O[C@@]2(CN3CCC2CC3)CN1c1cc2ccccc2s1`, the IC50 in [2] is more than 1000 nM.
In [1], `CC(C)c1ccc(N2C[C@@]3(CN4CCC3CC4)OC2=O)s1` came in with a Ki of 65 nM.
On the same count and under the same terms, the same measure for `O=C1O[C@@]2(CN3CCC2CC3)CN1c1ccc2ccccc2c1`: 205 nM.
In turn, `O=C1O[C@]2(CN3CCC2CC3)CN1c1nc2ccccc2o1` gave an IC50 in series [2] of more than 1000 nM.
As for `O=C1O[C@]2(CN3CCC2CC3)CN1c1ccc(Br)s1`, the affinity in series [1], expressed as Ki, was 4 nM.
In series [1], `CCc1ccc(N2C[C@@]3(CN4CCC3CC4)OC2=O)s1` gave a Ki of 21 nM. Compared with the last compound, the Ki is about 5.2-fold higher.
In the case of `O=C1O[C@]2(CN3CCC2CC3)CN1c1cccs1`, affinity in series [1] was put at a Ki of 80 nM.
As for `O=C1OC2(CN3CCC2CC3)CN1c1ccccc1` (stereo unspecified), the IC50 in [2] was more than 1000 nM.
Turning to `O=C(CC1CN2CCC1CC2)c1cc2ccccc2s1` (single isomer, unassigned; (+)), affinity in [1] was put at a Ki of 65 nM.
On the same count and under the same terms, the figure for `O=C1O[C@]2(CN3CCC2CC3)CN1c1nc2ccccc2s1` is 430 nM.
One may read the half-life as the time in which the quantity being followed falls by half. Read a low half-life as rapid decline. Consider `COc1ccc(/C=C2\CCCN=C2c2cccnc2)c(OC)c1` [GTS-21], for which, in series [3], the AUC at 24 h stood at 453 ng·h/mL. For the same compound, the inhibition constant (Ki) in series [8] worked out at 84 nM; in series [1], 220 nM. In series [4], this compound displayed an IC50 of more than 10000 nM. Besides, the Kp at 2 h in series [9] is less than 0.3. The highest level in [6] (Cmax) was 138 ng/mL. In series [7], the bioavailability came out at 14%. In addition, in series [10], the half-life is 28.2 min.
For the compound `O=C1O[C@]2(CN3CCC2CC3)CN1c1ccc(Cl)s1`, the bioavailability in series [11] amounted to 52%; in [7] it was 108%. Also, the results for the exposure (AUC) at 24 h in series [3] and in series [13] were 4640 ng·h/mL and 224 ng·h/mL, respectively. Besides, the Ki turned out to be 1800 nM in series [8] and 9 nM in series [1]. For the same compound, in series [4], the half-maximal inhibitory concentration (IC50) is more than 10000 nM. Also, in [9], the Kp at 2 h amounted to 59. Besides, the peak concentration (Cmax) in series [12] stood at 56 ng/mL; in [6], 997 ng/mL.
In series [1], `CC(=O)c1ccc(N2C[C@@]3(CN4CCC3CC4)OC2=O)s1` registered a Ki of 190 nM. This lies in the sub-micromolar range.
In series [1], `O=C1O[C@]2(CN3CCC2CC3)CN1c1cc2ccccc2s1` gave an inhibition constant (Ki) of 75 nM.
